# Source: ChEMBL document CHEMBL4373727, “Thienopyrimidinone Derivatives That Inhibit Bacterial tRNA (Guanine37-N1)-Methyltransferase (TrmD) by Restructuring the Active Site with a Tyrosine-Flipping Mechanism” (J Med Chem, 2019)
# Active and inactive are the calls of the source. The calls are words filed in the database; no cut-off is given here.
# Assays:
# [1] = tested on: Mycolicibacterium smegmatis; test: Antibacterial activity against Mycolicibacterium smegmatis MC2 155 at 100 uM incubated for 24 hrs; assay type: functional, organism-based
# Outline: (§1)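 Single-concentration growth screen: 100 μM test compound with log-phase bacteria at about 5×10^5 cells/mL. Incubation 24 h at 37 °C. Growth read by OD600 and given as percent of untreated control. MRSA was grown in cation-adjusted Mueller–Hinton broth. M. smegmatis was grown in complete Middlebrook 7H9. Ampicillin and kanamycin served as positive controls.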
# Staphylococcus aureus [2] = test: Antibacterial activity against methicillin-resistant Staphylococcus aureus ATCC 43300 at 100 uM incubated for 24 hrs; assay type: functional, organism-based; outline: as §1
# [3] = biological target: T1, tRNA (guanine-N(1)-)-methyltransferase (Pseudomonas aeruginosa (strain ATCC 15692 / DSM 22644 / CIP 104116 / JCM14847 / LMG 12228 / 1C / PRS 101 / PAO1), UniProt Q9HXQ1); test: Inhibition of Pseudomonas aeruginosa tRNA (guanine(37)-N1)-methyltransferase (Leu5 to Asp25 residues) expressed in Escherichia coli BL21 (DE3) Rosetta T1R cells assessed as reduction in S-adenosyl-L-homocysteine production preincubated for 15 mins followed by 1.5 uM of tRNALeu(CAG) substrate and SAM addition and measured after 45 mins by MTase-Glo assay
# T1 sequence (Q9HXQ1 whole entry): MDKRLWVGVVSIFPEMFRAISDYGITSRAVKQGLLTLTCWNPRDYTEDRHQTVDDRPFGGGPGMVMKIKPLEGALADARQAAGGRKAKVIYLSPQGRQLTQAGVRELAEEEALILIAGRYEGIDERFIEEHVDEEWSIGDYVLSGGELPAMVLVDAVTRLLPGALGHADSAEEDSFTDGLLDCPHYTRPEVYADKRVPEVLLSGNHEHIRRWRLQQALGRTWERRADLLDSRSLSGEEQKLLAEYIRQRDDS
# Outline: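 MTase-Glo luminescence assay. 8 nM TrmD preincubated 15 min at ambient temperature with serially diluted inhibitor (0–500 μM) in 50 mM Tris-HCl pH 8.0, 80 mM NaCl, 1 mM MgCl2, 0.5 mM DTT, 0.01% Triton X-100. Reaction with 2 μM SAM and tRNALeu(CAG), 45 min at 37 °C. Detection 30 min in the dark, SAH read against a standard curve. IC50 by nonlinear regression. Two independent experiments in duplicate.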
# Acinetobacter baumannii [4] = test: Bactericidal activity against Acinetobacter baumannii ATCC 17961 assessed as reduction in CFU at 1 to 4 times MIC90 incubated for 24 hrs; assay type: functional; details: ATCC 17961, 24 h, read-out: MBC99.9
# Streptococcus pneumoniae [5] = test: Bactericidal activity against Streptococcus pneumoniae ATCC 49619 assessed as reduction in CFU at 1 to 4 times MIC90 incubated for 24 hrs; assay type: functional; details: ATCC 49619, 24 h, read-out: MBC99.9
# Streptococcus pneumoniae [6] = test: Antibacterial activity against Streptococcus pneumoniae ATCC 49619 at 100 uM incubated for 24 hrs; assay type: functional, organism-based
# Outline: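 Single 100 μM screen in MH medium with 3% defibrinated sheep blood at 37 °C under 5% CO2, ~5×10^5 cells/mL, 24 h.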
# [7] = tested on: Mycobacterium tuberculosis; test: Antibacterial activity against Mycobacterium tuberculosis ATCC 27294 at 100 uM incubated for 7 days; assay type: functional, organism-based
# Escherichia coli [8] = test: Antibacterial activity against Escherichia coli BW25113 incubated for 24 hrs by serial broth microdilution method; assay type: functional, organism-based
# Outline: (§2)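 Log-phase cultures from four colonies grown overnight at 37 °C, inoculated at ~5×10^5 cells/mL in cation-adjusted Mueller–Hinton broth with serially diluted compound. Grown 24 h at 37 °C, then OD600 read. MIC50/MIC90 are the concentrations giving 50%/90% growth inhibition relative to drug-free controls. Two independent experiments in duplicate.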
# [9] = tested on: Mycolicibacterium smegmatis; test: Bactericidal activity against Mycolicibacterium smegmatis MC2 155 assessed as reduction in CFU at 1 to 4 times MIC90 incubated for 24 hrs; assay type: functional; details: MC2 155, 24 h, read-out: MBC99.9
# Pseudomonas aeruginosa [10] = test: Antibacterial activity against Pseudomonas aeruginosa PA14 incubated for 24 hrs by serial broth microdilution method; assay type: functional, organism-based; outline: as §2
# Pseudomonas aeruginosa [11] = test: Bactericidal activity against Pseudomonas aeruginosa PA14 assessed as reduction in CFU at 1 to 4 times MIC90 incubated for 24 hrs; assay type: functional, organism-based
# Streptococcus pneumoniae [12] = test: Antibacterial activity against Streptococcus pneumoniae ATCC 49619 incubated for 24 hrs by serial broth microdilution method; assay type: functional; details: ATCC 49619, 24 h
# Outline: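 Cultured in MH medium plus 3% defibrinated sheep blood at 37 °C, 5% CO2. Log-phase inoculum ~5×10^5 cells/mL was exposed to serial compound dilutions for 24 h. MIC50/MIC90 are relative to drug-free controls. Two independent experiments in duplicate.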
# Klebsiella pneumoniae [13] = test: Antibacterial activity against Klebsiella pneumoniae ATCC 13883 incubated for 24 hrs by serial broth microdilution method; assay type: functional, organism-based; outline: as §2
# Klebsiella pneumoniae [14] = test: Bactericidal activity against Klebsiella pneumoniae ATCC 13883 assessed as reduction in CFU at 1 to 4 times MIC90 incubated for 24 hrs; assay type: functional, organism-based
# Salmonella enteritidis [15] = test: Antibacterial activity against Salmonella enteritidis ATCC 13076 incubated for 24 hrs by serial broth microdilution method; assay type: functional, Salmonella enterica subsp. enterica serovar Enteritidis; details: Salmonella enterica, ATCC 13076, 24 h; outline: as §2
# Acinetobacter baumannii [16] = test: Antibacterial activity against Acinetobacter baumannii ATCC 17961 incubated for 24 hrs by serial broth microdilution method; assay type: functional; details: ATCC 17961, 24 h; outline: as §2
# Staphylococcus aureus [17] = test: Antibacterial activity against methicillin-resistant Staphylococcus aureus ATCC 43300 incubated for 24 hrs by serial broth microdilution method; assay type: functional; details: ATCC 43300, 24 h
# Outline: (§3)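 Growth read by OD600. MRSA in cation-adjusted Mueller–Hinton broth, M. smegmatis in complete 7H9. MIC50 and MIC90 are 50% and 90% growth inhibition versus drug-free controls. Two independent experiments, each in duplicate.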
# [18] = tested on: Mycobacterium tuberculosis; test: Antibacterial activity against Mycobacterium tuberculosis ATCC 27294 incubated for 7 days by broth dilution method; assay type: functional; details: ATCC 27294, 168 h
# Outline: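 M. tuberculosis ATCC 27294 in complete 7H9 with 0.05% Tween 80, 0.5% glycerol and 10% ADC. Mid-log cells adjusted to OD600 0.1 and added 1:1 to 2-fold serial compound dilutions (highest 100 μM). Incubated 7 d at 37 °C with shaking at 80 rpm, then OD600 read. Isoniazid positive control. MIC50/MIC90 versus drug-free controls. Biological duplicates.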
# Enterococcus faecalis [19] = test: Antibacterial activity against Enterococcus faecalis ATCC 51299 incubated for 24 hrs by serial broth microdilution method; assay type: functional, organism-based
# Outline: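 Broth microdilution in brain heart infusion broth, ~5×10^5 cells/mL log-phase inoculum, serial compound dilutions, 24 h at 37 °C, OD600 read-out. MIC50/MIC90 are the concentrations giving 50%/90% growth inhibition relative to drug-free controls. Two independent experiments in duplicate.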
# Salmonella enteritidis [20] = test: Bactericidal activity against Salmonella enteritidis ATCC 13076 assessed as reduction in CFU at 1 to 4 times MIC90 incubated for 24 hrs; assay type: functional, Salmonella enterica subsp. enterica serovar Enteritidis; details: Salmonella enterica, ATCC 13076, 24 h; read-out: MBC99.9
# Staphylococcus aureus [21] = test: Bactericidal activity against methicillin-resistant Staphylococcus aureus ATCC 43300 assessed as reduction in CFU at 1 to 4 times MIC90 incubated for 24 hrs; assay type: functional; details: ATCC 43300, 24 h, read-out: MBC99.9
# [22] = tested on: Mycolicibacterium smegmatis; test: Antibacterial activity against Mycolicibacterium smegmatis MC2 155 incubated for 24 hrs by serial broth microdilution method; assay type: functional; details: MC2 155, 24 h; outline: as §3
# Enterococcus faecalis [23] = test: Bactericidal activity against Enterococcus faecalis ATCC 51299 assessed as reduction in CFU at 1 to 4 times MIC90 incubated for 24 hrs; assay type: functional, organism-based
# Escherichia coli [24] = test: Bactericidal activity against Escherichia coli BW25113 assessed as reduction in CFU at 1 to 4 times MIC90 incubated for 24 hrs; assay type: functional, organism-based
# Enterococcus faecalis [25] = test: Antibacterial activity against Enterococcus faecalis ATCC 51299 at 100 uM incubated for 24 hrs; assay type: functional, organism-based
# Outline: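 Single-concentration screen in brain heart infusion broth. Log-phase cells at ~5×10^5 cells/mL were grown with 100 μM compound for 24 h at 37 °C. Growth was read as OD600 and expressed as a percentage of untreated wells. DMSO and blank controls were included.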
smiles,measurement,setting,value
CCCCCCCCCCCCNCc1ccc(CNC(=O)c2csc3nc[nH]c(=O)c23)cc1,Activity,[1],Active
same,Activity,Staphylococcus aureus [2],Active
same,IC50,[3],0.38 µM
same,MBC,Acinetobacter baumannii [4],> 100 µM
same,MBC,Streptococcus pneumoniae [5],> 100 µM
same,Activity,Streptococcus pneumoniae [6],Active
same,Activity,[7],Active
same,MIC50,Escherichia coli [8],inactive
same,MIC90,Escherichia coli [8],inactive
same,MBC,[9],69 µM
same,MIC50,Pseudomonas aeruginosa [10],inactive
same,MIC90,Pseudomonas aeruginosa [10],inactive
same,MBC99.9,Pseudomonas aeruginosa [11],inactive
same,MIC50,Streptococcus pneumoniae [12],62 µM
same,MIC90,Streptococcus pneumoniae [12],74 µM
same,MIC50,Klebsiella pneumoniae [13],inactive
same,MIC90,Klebsiella pneumoniae [13],inactive
same,MBC99.9,Klebsiella pneumoniae [14],inactive
same,MIC50,Salmonella enteritidis [15],> 100 µM
same,MIC90,Salmonella enteritidis [15],> 100 µM
same,MIC50,Acinetobacter baumannii [16],75 µM
same,MIC90,Acinetobacter baumannii [16],99 µM
same,MIC50,Staphylococcus aureus [17],5 µM
same,MIC90,Staphylococcus aureus [17],8.5 µM
same,MIC50,[18],44 µM
same,MIC90,[18],88 µM
same,MIC50,Enterococcus faecalis [19],inactive
same,MIC90,Enterococcus faecalis [19],inactive
same,MBC,Salmonella enteritidis [20],> 100 µM
same,MBC,Staphylococcus aureus [21],34 µM
same,MIC50,[22],17 µM
same,MIC90,[22],23 µM
same,MBC99.9,Enterococcus faecalis [23],inactive
same,MBC99.9,Escherichia coli [24],inactive
same,Activity,Enterococcus faecalis [25],Active
